Results published in ChEMBL document CHEMBL3259640 (J Med Chem, 2014).
In brackets after ≈: the same amount, converted by molar mass. Activity calls are given as the source filed them. No cut-off for these calls is given here.

Assays:
[1] = Solubility of the compound in phosphate buffered saline containing 1% DMSO at pH 7.4 after 2 hrs by HPLC analysis; type: physicochemical
Mus musculus = assay: Toxicity in BALB/c nu/nu mouse xenografted with human MDA-MB-231 cells assessed as body weight loss at 150 mg/kg, po bid for 28 days; type: organism-based; design: dose 150 mg/kg, route oral; conditions: in vivo, 672 h
Procedure, shortened: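 Female BALB/c nu/nu mice, 5–8 weeks old, implanted subcutaneously in the right flank with 1 × 10⁷ MDA-MB-231 cells in matrigel. Treatment began at about 100 mm³ tumor volume; 5 mice per group. Dosing for 28 days: IV 20 mg/kg once daily or PO 150 mg/kg twice daily, in 5% DMSO/10% Cremophor in H₂O; vehicle controls included. Body weight and tumor size (caliper) recorded every 2 days.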

[2] = target: T1, Kinetochore protein NDC80 homolog (Homo sapiens) (UniProt O14777); assay: Inhibition of Hec1/Nek2 interaction in human K562 cells assessed as reduction in coimmunoprecipitated Hec1 level at 100 nM after 16 hrs by co-immunoprecipitation assay; type: cell-based
T1 sequence (whole entry): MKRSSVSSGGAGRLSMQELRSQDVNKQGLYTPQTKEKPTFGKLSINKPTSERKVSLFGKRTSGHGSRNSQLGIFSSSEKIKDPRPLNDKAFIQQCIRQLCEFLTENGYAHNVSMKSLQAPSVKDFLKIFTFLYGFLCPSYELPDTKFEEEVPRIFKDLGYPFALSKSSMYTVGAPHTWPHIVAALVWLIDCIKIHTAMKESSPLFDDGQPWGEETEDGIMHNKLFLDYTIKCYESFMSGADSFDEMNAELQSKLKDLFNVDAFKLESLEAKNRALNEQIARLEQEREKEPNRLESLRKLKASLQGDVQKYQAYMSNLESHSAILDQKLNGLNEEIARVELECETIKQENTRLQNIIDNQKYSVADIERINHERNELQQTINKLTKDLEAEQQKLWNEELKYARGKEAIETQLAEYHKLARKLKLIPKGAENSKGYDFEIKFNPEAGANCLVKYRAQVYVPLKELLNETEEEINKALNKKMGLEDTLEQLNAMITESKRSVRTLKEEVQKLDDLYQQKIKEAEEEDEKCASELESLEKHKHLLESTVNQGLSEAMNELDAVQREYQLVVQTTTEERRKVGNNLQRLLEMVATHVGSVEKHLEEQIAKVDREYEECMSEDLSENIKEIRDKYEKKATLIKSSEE

[3] = target: T1, Kinetochore protein NDC80 homolog (Homo sapiens); assay: Inhibition of Hec1/Nek2 interaction in human MDA-MB-468 cells assessed as induction of Nek2 degradation at 100 nM by western blot analysis; type: cell-based
Procedure, shortened: (§1)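 MDA-MB-468 cells treated with compound at 100 nM, with or without MG132 at 500 nM. Lysates made in SDS sample buffer, run on SDS-PAGE and blotted to PVDF. Primary antibodies applied in 3% BSA-TBST, with HRP secondaries and enhanced chemiluminescence detection for Hec1 and Nek2.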

[4] = target: T1, Kinetochore protein NDC80 homolog (Homo sapiens); assay: Inhibition of Hec1/Nek2 interaction in human MDA-MB-468 cells assessed as induction of Nek2 degradation at 100 nM by western blot analysis in presence of 500 nM proteasome inhibition MG132; type: cell-based; procedure, shortened: as §1
[5] = target: T1, Kinetochore protein NDC80 homolog (Homo sapiens); assay: Inhibition of Hec1/Nek2 interaction in human K562 cells assessed as reduction in coimmunoprecipitated Hec1 level at 100 nM after 16 hrs by co-immunoprecipitation assay in presence of 500 nM proteasome inhibitor MG132; type: cell-based
MDA-MB-468 [6] = assay: Induction of mitotic abnormalities in human MDA-MB-468 cells assessed as increase in proportion of cells displaying multipolar spindles after 48 hrs by immunofluorescent staining based microscopy; type: functional, cell-based
MDA-MB-468 [7] = assay: Induction of mitotic abnormalities in human MDA-MB-468 cells assessed as proportion of cells displaying multipolar spindles at 10 nM after 48 hrs by immunofluorescent staining based microscopy (reference value: […]); type: functional
MDA-MB-468 [8] = assay: Induction of mitotic abnormalities in human MDA-MB-468 cells assessed as proportion of cells displaying chromosomal misalignment at 100 nM after 48 hrs by immunofluorescent staining based microscopy (reference value: 21.4%); type: functional
MDA-MB-468 [9] = assay: Induction of mitotic abnormalities in human MDA-MB-468 cells assessed as proportion of cells displaying chromosomal misalignment at 1000 nM after 48 hrs by immunofluorescent staining based microscopy (reference value: 21.4%); type: functional
HeLa = assay: Induction of apoptosis in human HeLa cells assessed as reduction in Mcl-1 protein expression at 1 uM after 24 to 48 hrs by western blot analysis; type: functional, cell-based
Procedure, shortened: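 HeLa cells given 1.0 μM compound, DMSO, or paclitaxel 100 nM for 24 and 48 h. Lysates made in SDS sample buffer, run on SDS-PAGE and transferred to PVDF. Blots probed for cleaved caspase-3, cleaved PARP, Bcl-2, Mcl-1 and XIAP, with actin as loading control, and detected by HRP-linked ECL.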

HCT-116 = assay: Growth inhibition of human HCT116 cells; type: functional
[10] = Growth inhibition of human HuH7 cells; type: functional; conditions: Huh-7
[11] = Growth inhibition of human PLC/PRF/5 cells; type: functional
[12] = Growth inhibition of human Hep3B cells; type: functional, Hep 3B2
Aurora kinase A = Aurora kinase A (Homo sapiens, UniProt O14965); assay: Inhibition of aurora A (unknown origin) assessed as [33P] incorporation in substrate by TopCount microplate scintillation counting analysis
Aurora kinase A, sequence (O14965 whole entry): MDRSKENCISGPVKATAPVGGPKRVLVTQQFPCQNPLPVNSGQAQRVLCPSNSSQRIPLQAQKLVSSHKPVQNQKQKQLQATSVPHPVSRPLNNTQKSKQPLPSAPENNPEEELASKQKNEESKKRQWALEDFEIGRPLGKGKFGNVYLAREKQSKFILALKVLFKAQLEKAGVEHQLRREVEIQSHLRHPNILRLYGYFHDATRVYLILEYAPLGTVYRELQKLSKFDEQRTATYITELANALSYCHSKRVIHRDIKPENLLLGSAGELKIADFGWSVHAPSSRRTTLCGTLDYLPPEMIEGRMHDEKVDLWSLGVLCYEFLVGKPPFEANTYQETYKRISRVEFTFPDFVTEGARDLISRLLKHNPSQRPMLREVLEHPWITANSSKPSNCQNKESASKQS

Aurora kinase B = Aurora kinase B (Homo sapiens, UniProt Q96GD4); assay: Inhibition of aurora B (unknown origin) assessed as [33P] incorporation in substrate by TopCount microplate scintillation counting analysis
Aurora kinase B, sequence (Q96GD4 whole entry, canonical isoform): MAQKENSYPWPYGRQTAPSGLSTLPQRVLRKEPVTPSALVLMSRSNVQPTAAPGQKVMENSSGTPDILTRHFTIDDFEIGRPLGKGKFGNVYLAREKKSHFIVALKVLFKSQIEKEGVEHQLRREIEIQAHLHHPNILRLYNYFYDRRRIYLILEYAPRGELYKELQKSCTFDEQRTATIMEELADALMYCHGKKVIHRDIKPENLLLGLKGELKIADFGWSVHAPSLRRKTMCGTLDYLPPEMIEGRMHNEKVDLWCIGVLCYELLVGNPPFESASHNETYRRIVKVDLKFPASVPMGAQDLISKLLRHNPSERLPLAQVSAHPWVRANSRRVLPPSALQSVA

[13] = target: Phosphatidylinositol 4,5-bisphosphate 3-kinase catalytic subunit alpha isoform (Homo sapiens, UniProt P42336); assay: Inhibition of PI3K alpha (unknown origin) assessed as [33P] incorporation in substrate by TopCount microplate scintillation counting analysis
[14] = target: Epidermal growth factor receptor (Homo sapiens, UniProt P00533); assay: Inhibition of EGFR (unknown origin) assessed as [33P] incorporation in substrate by TopCount microplate scintillation counting analysis
[15] = target: Epidermal growth factor receptor (Homo sapiens, UniProt P00533, T790M); assay: Inhibition of EGFR T790M mutant (unknown origin) assessed as [33P] incorporation in substrate by TopCount microplate scintillation counting analysis; type: protein assay
Epidermal growth factor receptor (Homo sapiens, UniProt P00533, T790M), sequence (P00533 25-1210 T790M limits assumed): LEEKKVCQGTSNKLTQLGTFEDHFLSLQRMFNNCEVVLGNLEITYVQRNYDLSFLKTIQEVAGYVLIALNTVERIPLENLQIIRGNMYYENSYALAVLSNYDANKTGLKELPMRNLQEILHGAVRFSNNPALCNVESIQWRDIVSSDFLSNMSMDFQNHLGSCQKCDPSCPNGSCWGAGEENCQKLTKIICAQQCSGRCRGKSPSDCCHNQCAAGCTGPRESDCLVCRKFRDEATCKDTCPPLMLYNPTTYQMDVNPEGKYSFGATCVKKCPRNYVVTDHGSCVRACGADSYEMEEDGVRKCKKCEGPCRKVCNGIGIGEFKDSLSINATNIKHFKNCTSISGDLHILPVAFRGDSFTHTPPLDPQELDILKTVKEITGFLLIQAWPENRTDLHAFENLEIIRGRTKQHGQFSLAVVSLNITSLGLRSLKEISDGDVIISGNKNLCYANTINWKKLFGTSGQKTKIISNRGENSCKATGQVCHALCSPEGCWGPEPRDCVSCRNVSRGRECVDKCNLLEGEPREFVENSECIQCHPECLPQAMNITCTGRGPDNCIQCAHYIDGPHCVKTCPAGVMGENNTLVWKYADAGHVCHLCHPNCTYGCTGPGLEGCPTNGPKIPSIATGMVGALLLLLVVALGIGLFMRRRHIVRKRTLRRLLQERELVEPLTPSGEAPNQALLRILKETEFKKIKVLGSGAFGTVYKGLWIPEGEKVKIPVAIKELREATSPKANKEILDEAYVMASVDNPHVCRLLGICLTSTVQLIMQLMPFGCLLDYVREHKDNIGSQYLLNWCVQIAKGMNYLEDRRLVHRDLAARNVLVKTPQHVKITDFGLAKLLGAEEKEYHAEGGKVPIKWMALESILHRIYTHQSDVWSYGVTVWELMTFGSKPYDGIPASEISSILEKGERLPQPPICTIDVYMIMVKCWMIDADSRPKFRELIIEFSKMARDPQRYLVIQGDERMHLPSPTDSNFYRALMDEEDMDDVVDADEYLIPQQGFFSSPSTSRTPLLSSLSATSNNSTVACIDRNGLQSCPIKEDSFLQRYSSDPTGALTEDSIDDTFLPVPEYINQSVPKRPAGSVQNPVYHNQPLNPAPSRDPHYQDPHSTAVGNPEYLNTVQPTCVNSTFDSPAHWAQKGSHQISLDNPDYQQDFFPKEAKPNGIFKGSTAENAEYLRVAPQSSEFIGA

[16] = target: Serine/threonine-protein kinase B-raf (Homo sapiens, UniProt P15056, V600E); assay: Inhibition of B-Raf V600E mutant (unknown origin) assessed as [33P] incorporation in substrate by TopCount microplate scintillation counting analysis
Serine/threonine-protein kinase B-raf, sequence (P15056 2-766 V600E limits assumed): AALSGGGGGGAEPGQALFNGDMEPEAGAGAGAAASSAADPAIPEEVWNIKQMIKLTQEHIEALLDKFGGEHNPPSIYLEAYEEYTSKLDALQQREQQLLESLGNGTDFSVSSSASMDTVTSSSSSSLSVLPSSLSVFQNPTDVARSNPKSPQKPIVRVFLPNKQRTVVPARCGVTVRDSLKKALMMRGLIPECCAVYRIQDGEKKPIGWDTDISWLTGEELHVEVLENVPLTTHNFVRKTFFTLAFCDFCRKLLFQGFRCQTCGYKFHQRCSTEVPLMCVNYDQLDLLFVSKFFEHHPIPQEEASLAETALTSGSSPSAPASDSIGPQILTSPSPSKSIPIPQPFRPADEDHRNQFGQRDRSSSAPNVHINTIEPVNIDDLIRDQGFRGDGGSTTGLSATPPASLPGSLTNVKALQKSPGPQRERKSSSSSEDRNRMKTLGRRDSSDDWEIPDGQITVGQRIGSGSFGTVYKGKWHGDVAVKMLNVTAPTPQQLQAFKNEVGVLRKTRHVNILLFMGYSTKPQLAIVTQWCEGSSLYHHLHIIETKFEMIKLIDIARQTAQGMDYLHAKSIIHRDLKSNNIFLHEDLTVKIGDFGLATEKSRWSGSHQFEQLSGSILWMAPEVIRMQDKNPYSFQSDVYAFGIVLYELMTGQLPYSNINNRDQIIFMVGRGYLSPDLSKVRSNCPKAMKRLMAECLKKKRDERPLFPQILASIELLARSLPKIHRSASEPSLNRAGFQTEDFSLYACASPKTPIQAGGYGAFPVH

[17] = target: Receptor-type tyrosine-protein kinase FLT3 (Homo sapiens, UniProt P36888); assay: Inhibition of FLT3 (unknown origin) assessed as [33P] incorporation in substrate by TopCount microplate scintillation counting analysis
Receptor-type tyrosine-protein kinase FLT3, sequence (P36888 whole entry): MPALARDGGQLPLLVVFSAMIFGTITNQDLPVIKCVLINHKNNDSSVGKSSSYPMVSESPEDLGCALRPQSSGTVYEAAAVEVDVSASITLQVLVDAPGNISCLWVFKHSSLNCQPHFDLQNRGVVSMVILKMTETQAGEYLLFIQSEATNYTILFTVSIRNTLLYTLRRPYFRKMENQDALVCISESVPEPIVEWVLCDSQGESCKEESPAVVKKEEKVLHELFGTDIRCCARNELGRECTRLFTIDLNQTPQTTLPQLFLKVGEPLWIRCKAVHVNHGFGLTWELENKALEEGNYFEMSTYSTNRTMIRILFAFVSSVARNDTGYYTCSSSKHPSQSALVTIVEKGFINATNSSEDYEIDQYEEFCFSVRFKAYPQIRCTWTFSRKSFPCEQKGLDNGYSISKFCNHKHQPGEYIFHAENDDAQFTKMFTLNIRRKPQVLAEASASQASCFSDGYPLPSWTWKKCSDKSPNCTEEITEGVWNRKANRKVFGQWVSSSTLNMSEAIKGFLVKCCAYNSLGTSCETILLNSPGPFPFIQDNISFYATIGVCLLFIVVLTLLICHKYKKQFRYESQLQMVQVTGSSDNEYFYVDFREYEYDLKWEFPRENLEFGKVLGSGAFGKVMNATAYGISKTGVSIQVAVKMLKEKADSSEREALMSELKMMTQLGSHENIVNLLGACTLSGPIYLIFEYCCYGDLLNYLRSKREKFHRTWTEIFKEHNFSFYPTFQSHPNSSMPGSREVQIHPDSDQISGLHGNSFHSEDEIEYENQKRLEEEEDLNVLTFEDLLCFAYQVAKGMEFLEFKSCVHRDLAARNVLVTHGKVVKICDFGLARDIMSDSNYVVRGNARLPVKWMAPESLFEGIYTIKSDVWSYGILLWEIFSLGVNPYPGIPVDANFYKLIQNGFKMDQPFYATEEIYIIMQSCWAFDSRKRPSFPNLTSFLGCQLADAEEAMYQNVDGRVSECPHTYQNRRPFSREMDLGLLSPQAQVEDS

[18] = target: Hepatocyte growth factor receptor (Homo sapiens, UniProt P08581); assay: Inhibition of MET (unknown origin) assessed as [33P] incorporation in substrate by TopCount microplate scintillation counting analysis
Hepatocyte growth factor receptor, sequence (P08581 whole entry): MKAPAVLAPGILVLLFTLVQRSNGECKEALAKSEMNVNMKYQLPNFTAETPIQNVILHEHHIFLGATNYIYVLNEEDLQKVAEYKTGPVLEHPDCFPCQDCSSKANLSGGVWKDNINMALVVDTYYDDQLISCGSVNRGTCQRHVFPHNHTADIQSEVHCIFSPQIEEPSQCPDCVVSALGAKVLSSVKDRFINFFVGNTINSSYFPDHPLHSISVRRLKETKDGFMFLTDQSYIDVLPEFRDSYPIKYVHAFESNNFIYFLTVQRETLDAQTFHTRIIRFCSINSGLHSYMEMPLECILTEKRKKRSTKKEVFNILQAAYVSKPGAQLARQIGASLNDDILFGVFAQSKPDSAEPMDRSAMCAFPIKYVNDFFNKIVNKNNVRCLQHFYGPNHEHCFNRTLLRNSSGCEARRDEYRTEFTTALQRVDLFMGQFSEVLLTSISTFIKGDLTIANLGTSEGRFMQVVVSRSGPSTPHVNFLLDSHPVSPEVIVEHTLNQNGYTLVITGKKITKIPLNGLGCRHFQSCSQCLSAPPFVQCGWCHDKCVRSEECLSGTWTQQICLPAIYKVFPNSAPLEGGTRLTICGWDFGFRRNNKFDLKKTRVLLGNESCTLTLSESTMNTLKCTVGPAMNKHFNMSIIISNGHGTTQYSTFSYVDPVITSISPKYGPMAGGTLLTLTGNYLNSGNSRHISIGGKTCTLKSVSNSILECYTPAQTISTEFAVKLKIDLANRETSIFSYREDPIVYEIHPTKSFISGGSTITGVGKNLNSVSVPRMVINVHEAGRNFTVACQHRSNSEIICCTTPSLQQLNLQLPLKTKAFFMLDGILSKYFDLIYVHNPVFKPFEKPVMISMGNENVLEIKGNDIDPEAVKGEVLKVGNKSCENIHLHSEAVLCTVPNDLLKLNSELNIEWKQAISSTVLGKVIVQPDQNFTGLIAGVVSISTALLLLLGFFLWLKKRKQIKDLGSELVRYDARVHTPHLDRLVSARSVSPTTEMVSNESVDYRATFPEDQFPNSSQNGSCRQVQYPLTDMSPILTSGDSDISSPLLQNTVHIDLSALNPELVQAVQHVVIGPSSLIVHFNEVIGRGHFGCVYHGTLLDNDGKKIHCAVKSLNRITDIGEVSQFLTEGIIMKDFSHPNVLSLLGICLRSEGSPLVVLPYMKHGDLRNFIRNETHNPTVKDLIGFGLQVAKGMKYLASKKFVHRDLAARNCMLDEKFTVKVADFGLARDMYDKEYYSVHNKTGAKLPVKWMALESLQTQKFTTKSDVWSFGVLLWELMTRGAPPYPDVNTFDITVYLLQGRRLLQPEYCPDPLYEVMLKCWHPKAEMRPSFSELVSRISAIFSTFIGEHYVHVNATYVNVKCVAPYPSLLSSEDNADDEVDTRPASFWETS

COc1ccc(Oc2cc(C)c(-c3csc(NC(=O)c4ccnc(F)c4)n3)c(C)c2)cc1
solubility kinetic at 2 h [1]: 0.19 µM (≈ 0.0854 µg/mL)
Activity (Mus musculus): < 5%
inhibition [2]: Active
Activity [3]: Active
Activity [4]: inactive
inhibition [5]: Active
Activity (MDA-MB-468 [6]): Dose-dependent effect
Activity (MDA-MB-468 [7]): 16.9%
Activity (MDA-MB-468 [8]): 21.8%
Activity (MDA-MB-468 [9]): 20%
inhibition (HeLa): Active
GI50 (HCT-116): 0.0341 µM
GI50 [10]: 0.0796 µM
GI50 [11]: 0.0796 µM
GI50 [12]: 0.0683 µM
IC50 (Aurora kinase A): > 10 µM
IC50 (Aurora kinase B): > 10 µM
IC50 [13]: > 10 µM
IC50 [14]: > 10 µM
IC50 [15]: > 10 µM
IC50 [16]: > 10 µM
IC50 [17]: > 10 µM
IC50 [18]: > 10 µM
